The structures appear in SMILES notation. Activity calls are given as the source filed them. No cut-off for these calls is given here.

In the first assay the target is T1, Adenosine receptor A1 (Homo sapiens, UniProt P30542).
T1 sequence (P30542 whole entry): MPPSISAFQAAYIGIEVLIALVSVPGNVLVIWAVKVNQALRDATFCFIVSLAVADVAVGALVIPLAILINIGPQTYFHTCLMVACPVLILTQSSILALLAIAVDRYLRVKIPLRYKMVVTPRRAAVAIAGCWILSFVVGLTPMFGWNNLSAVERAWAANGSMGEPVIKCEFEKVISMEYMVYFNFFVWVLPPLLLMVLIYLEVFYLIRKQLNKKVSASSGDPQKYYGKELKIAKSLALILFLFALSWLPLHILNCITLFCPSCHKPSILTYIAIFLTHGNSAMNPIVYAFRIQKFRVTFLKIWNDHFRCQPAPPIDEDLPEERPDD
Put plainly: Irreversible agonist activity at human adenosine A1 receptor expressed in Flp-In-CHO cells assessed as stimulation of ERK1/2 phosphorylation incubated for 5 mins.
Conditions: not given
The assay is classed as cell-based.
Consider `OC[C@H]1O[C@@H](n2cnc3c(NCCN=C=S)ncnc32)[C@H](O)[C@@H]1O`, for which the EC50 (usually the concentration giving half of the maximal effect) is 0.158 µM.

The next assay deals with Flp-In-CHO. Put plainly: Stimulation of ERK1/2 phosphorylation in Flp-In-CHO cells incubated for 5 mins. The assay is classed as cell-based. The note with it: Cricetulus griseus. In a few lines: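 A1AR-FlpInCHO cells were seeded at 4×10^4/well and serum-starved for about 18 h. Cells were stimulated with agonist for 5 min at 37°C, then lysed, and pERK1/2 was detected by SureFire. […] Curves were fitted for pEC50 and Emax. Three experiments in duplicate.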
On to `OC[C@H]1O[C@@H](n2cnc3c(NCCCCCCNC(=S)Nc4ccc(N=C=S)cc4)ncnc32)[C@H](O)[C@@H]1O`, for which the outcome was inactive. On the same count and under the same terms, then `OC[C@H]1O[C@@H](n2cnc3c(NCCCCCCN=C=S)ncnc32)[C@H](O)[C@@H]1O`, with “inactive”; and `O=C(NCCCCCCNc1ncnc2c1ncn2[C@@H]1O[C@H](CO)[C@@H](O)[C@H]1O)c1ccc(S(=O)(=O)F)cc1`, with “inactive”. The same measure, in the same setting: to `O=C(NCCNc1ncnc2c1ncn2[C@@H]1O[C@H](CO)[C@@H](O)[C@H]1O)C1=CC2C=CC1CC2` (some centres not stated) belongs “inactive”.

On to `O=C(NCCCCCCCCCCNc1ncnc2c1ncn2[C@@H]1O[C@H](CO)[C@@H](O)[C@H]1O)c1ccc(S(=O)(=O)F)cc1`, for which the outcome was inactive. Take `OC[C@H]1O[C@@H](n2cnc3c(NCCCCCCCCCCNC(=S)Nc4ccc(N=C=S)cc4)ncnc32)[C@H](O)[C@@H]1O`: the result was inactive. Same read-out and setting: to `OC[C@H]1O[C@@H](n2cnc3c(NCCN=C=S)ncnc32)[C@H](O)[C@@H]1O` belongs “inactive”.

In a further assay the target is T2, Adenosine receptor A1 (Homo sapiens) (UniProt P30542).
T2 sequence (whole entry): T1 sequence (P30542 whole entry)
Put plainly: Binding affinity to human adenosine A1 receptor expressed in Flp-In-CHO cell membranes assessed as [3H]DPCPX binding level at 10 uM incubated for 1 hr followed by washing by liquid scintillation counting based equilibrium radioligand binding assay. The note with it: Cell membrane, filed as agonist. In a few lines: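 Membranes from A1AR-FlpInCHO cells were pre-incubated with 10 µM ligand in PBS with 1 unit ADA for 1 h at 37°C. They were then washed 3× with PBS, with 1 h at 37°C between washes, and resuspended in HME buffer. [3H]DPCPX at 0.1–12 nM was bound for 1 h at 37°C, filtered and β-counted. Nonspecific binding was defined with 1 µM SLV320. Results are expressed as % of buffer-pretreated Bmax, from three experiments in duplicate.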
`CCCn1c(=O)c2nc(C3CCCC3)[nH]c2n(CCCOC(=O)c2ccc(S(=O)(=O)F)cc2)c1=O`: the Activity was found to be 2%.

For the next assay, the target named is T2, Adenosine receptor A1 (Homo sapiens). Put plainly: Binding affinity to human adenosine A1 receptor expressed in Flp-In-CHO cell membranes assessed as basal [35S]GTP-gamma-S incorporation level at 10 uM incubated for 40 mins followed by washing by liquid scintillation counting. The note with it: Cell membrane, filed as agonist. In a few lines:
(§1)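 Membranes were pretreated with 10 µM ligand and washed as for the [3H]DPCPX assay. […] 300 pM [35S]GTPγS was then added for 40 min at 20°C, followed by filtration and counting. Values are normalised to NECA-stimulated vehicle-pretreated membranes.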
(GTPγS is a poorly hydrolysed GTP analogue; its binding reports G protein activation.)
Regarding `CCCn1c(=O)c2nc(C3CCCC3)[nH]c2n(CCCOC(=O)c2ccc(S(=O)(=O)F)cc2)c1=O`, the Activity came out at 37%.

The target is the same in the next assay. The assay can be described thus: Binding affinity to human adenosine A1 receptor expressed in NECA-pre-treated Flp-In-CHO cell membranes assessed as [35S]GTP-gamma-S incorporation level at 10 uM incubated for 40 mins followed by washing by liquid scintillation counting. The note with it: Cell membrane, filed as agonist. In a few lines:
as §1
For the molecule `CCCn1c(=O)c2nc(C3CCCC3)[nH]c2n(CCCOC(=O)c2ccc(S(=O)(=O)F)cc2)c1=O`, the Activity came to 32%. Regarding `O[C@H]1CC[C@H](Nc2nc(-c3ccccc3)nc3[nH]ccc23)CC1`, the Activity is 37%.

Values taken from ChEMBL document CHEMBL4715802, “Novel Irreversible Agonists Acting at the A Adenosine Receptor” (J Med Chem, 2016).
